Data on 18 molecules can be found in ChEMBL document CHEMBL4265959, “Targeting heme Oxygenase-1 with hybrid compounds to overcome Imatinib resistance in chronic myeloid leukemia cell lines” (Eur J Med Chem, 2018).

Structures are written as SMILES. Active and inactive are the calls of the source. The calls are words filed in the database; no cut-off is given here. Bounds are passed on as bounds.

One data set deals with K562. In words: Cytotoxicity against imatinib-sensitive human K562 cells assessed as decrease in cell viability after 24 hrs by XTT assay. The format is functional, cell-based. Conditions: K562, 24 h. A digest of the protocol:
(§1)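 K562R (imatinib-resistant) or K562S cells seeded at 1×10^4/well in phenol red-free RPMI, left 24 h, then exposed 24 h to various concentrations. XTT reagent added, 2 h incubation, absorbance at 450 nm; IC50 reported. Mean ± SD, four experiments in triplicate.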
For orientation: Tetrazolium assays rely on reduction of a dye to a coloured formazan, in cell work by metabolically active cells.

Data set [1] concerns K-562R. Briefly: Cytotoxicity against human K562R cells assessed as decrease in cell viability after 24 hrs by XTT assay. The format is functional, cell-based. A digest of the protocol: as §1
For a further data set, the target named is T1, Heme oxygenase 1 (Rattus norvegicus, UniProt P06762).
T1 sequence (P06762 whole entry): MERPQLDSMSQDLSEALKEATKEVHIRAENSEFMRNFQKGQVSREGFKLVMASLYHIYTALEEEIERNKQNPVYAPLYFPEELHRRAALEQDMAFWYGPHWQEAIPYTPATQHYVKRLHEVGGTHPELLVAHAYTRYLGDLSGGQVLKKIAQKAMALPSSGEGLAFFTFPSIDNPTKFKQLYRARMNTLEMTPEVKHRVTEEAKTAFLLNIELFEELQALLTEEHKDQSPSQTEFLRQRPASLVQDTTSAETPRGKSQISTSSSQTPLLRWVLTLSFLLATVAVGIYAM
Briefly: Inhibition of heme oxygenase 1 in Sprague-Dawley rat spleen microsomal fraction assessed as decrease in bilirubin formation using hemin as substrate after 60 mins by spectrophotometric method.

Data set [2] has as its target Bcr/Abl fusion protein (Homo sapiens) (UniProt P00519+P11274). In words: Inhibition of BCR-ABL in human K562R cells assessed as decrease in CrKL phosphorylation at 10 uM by immuno blot analysis. Type of data set: cell-based. A digest of the protocol: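 K562R cells treated 24 h at 10 μM and lysed. 20 μg protein separated on SDS-PAGE, transferred to nitrocellulose and probed with anti-CrkL and anti-pCrkL (1:1,000), then infrared-dye secondary antibody. Densitometry gives pCrkL/CrkL ratio as fold of untreated control. Four experiments in triplicate.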

Another data set has as its system Lymphocyte. In words: Cytotoxicity against human lymphocytes assessed as decrease in cell viability at 10 uM after 24 hrs by XTT assay. Type of data set: cell-based. A digest of the protocol: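 Lymphocytes from healthy volunteers isolated on Ficoll–Paque, grown in RPMI-1640 with 10% FBS and 1% penicillin/streptomycin at 37 °C, 5% CO2, and treated 24 h at 10 μM.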

Data set [3] relates to K-562R. In words: Induction of apoptosis in human K562R cells assessed as viable cells at 10 uM by Annexin V staining-based flow cytometry (reference value: 81.13%). Conditions: read-out: Activity. The format is functional. For orientation: A flow cytometer gives signals particle by particle.
In data set [4] the test system is K-562R. In words: Induction of apoptosis in human K562R cells assessed as early apoptotic cells at 10 uM by Annexin V staining-based flow cytometry (reference value: 8.51%). Type of data set: functional.
The subject of data set [5] is K-562R. Briefly: Induction of apoptosis in human K562R cells assessed as late apoptotic cells at 10 uM by Annexin V staining-based flow cytometry (reference value: 9.49%). Type of data set: functional.
In data set [6] the test system is K-562R. Briefly: Induction of apoptosis in human K562R cells assessed as necrotic cells at 10 uM by Annexin V staining-based flow cytometry (reference value: 0.87%). Type of data set: functional.
Data set [7] addresses T2, Heme oxygenase 1 (Homo sapiens) (UniProt P09601).
T2 sequence (whole entry): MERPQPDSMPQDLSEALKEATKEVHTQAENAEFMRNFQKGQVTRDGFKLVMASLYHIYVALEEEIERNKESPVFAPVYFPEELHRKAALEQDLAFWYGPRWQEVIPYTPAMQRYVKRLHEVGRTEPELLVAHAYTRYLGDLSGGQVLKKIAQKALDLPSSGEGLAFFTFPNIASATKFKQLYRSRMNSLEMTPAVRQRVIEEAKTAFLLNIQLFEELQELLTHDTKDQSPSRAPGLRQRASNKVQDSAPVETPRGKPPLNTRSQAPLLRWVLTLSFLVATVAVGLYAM
In words: Inhibition of heme oxygenase 1 in human K562R cell lysates assessed as decrease in bilirubin formation at 10 uM after 60 mins by spectrophotometric method. A digest of the protocol: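 Intact K562R cells treated 24 h at 10 μM, then lysate (1 mg/mL) assayed. Mix: 20 mM Tris-HCl pH 7.4, liver biliverdin reductase 0.5–2 mg/mL, 1 mM NADPH, G6P/G6PDH, 25 μM hemin. 60 min at 37 °C in the dark, chloroform extraction, bilirubin by OD 464–530 nm. Mean ± SD, four experiments in triplicate.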

For data set [8], the system named is K-562R. Briefly: Induction of ROS production in human K562R cells at 10 uM by DCFH-DA dye based spectrofluorometric method. Type of data set: functional, cell-based. A digest of the protocol: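 K562R cells (RPMI-1640, 10% FBS, 37 °C, 5% CO2) treated 24 h at 10 μM, then probed with DCFH-DA. DCF fluorescence read at excitation 488 nm, emission 525 nm, normalized to total protein (F.I./mg protein). Mean ± SD, four experiments in triplicate.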

Data set [9] addresses T2, Heme oxygenase 1 (Homo sapiens). In words: Inhibition of heme oxygenase 1 in human K562R cells assessed as decrease in HO-1 mRNA levels at 10 uM by qRT-PCR method. The format is cell-based. A digest of the protocol: (§2)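 K562R cells treated 24 h at 10 μM, rinsed in cold PBS and lysed in Trizol. HO-1 and HO-2 mRNA measured by real-time PCR alongside GAPDH. Mean ± SD, four experiments in triplicate.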

Data set [10] has as its system K-562R. In words: Effect on heme oxygenase 2 mRNA levels in human K562R cells at 10 uM by qRT-PCR method. Type of data set: functional, cell-based. A digest of the protocol:
as §2
(In general: Real-time PCR tracks product formation cycle by cycle.)

Bcr/Abl fusion protein (Homo sapiens), sequence (P00519 whole entry, looked up, the tested form may be a part): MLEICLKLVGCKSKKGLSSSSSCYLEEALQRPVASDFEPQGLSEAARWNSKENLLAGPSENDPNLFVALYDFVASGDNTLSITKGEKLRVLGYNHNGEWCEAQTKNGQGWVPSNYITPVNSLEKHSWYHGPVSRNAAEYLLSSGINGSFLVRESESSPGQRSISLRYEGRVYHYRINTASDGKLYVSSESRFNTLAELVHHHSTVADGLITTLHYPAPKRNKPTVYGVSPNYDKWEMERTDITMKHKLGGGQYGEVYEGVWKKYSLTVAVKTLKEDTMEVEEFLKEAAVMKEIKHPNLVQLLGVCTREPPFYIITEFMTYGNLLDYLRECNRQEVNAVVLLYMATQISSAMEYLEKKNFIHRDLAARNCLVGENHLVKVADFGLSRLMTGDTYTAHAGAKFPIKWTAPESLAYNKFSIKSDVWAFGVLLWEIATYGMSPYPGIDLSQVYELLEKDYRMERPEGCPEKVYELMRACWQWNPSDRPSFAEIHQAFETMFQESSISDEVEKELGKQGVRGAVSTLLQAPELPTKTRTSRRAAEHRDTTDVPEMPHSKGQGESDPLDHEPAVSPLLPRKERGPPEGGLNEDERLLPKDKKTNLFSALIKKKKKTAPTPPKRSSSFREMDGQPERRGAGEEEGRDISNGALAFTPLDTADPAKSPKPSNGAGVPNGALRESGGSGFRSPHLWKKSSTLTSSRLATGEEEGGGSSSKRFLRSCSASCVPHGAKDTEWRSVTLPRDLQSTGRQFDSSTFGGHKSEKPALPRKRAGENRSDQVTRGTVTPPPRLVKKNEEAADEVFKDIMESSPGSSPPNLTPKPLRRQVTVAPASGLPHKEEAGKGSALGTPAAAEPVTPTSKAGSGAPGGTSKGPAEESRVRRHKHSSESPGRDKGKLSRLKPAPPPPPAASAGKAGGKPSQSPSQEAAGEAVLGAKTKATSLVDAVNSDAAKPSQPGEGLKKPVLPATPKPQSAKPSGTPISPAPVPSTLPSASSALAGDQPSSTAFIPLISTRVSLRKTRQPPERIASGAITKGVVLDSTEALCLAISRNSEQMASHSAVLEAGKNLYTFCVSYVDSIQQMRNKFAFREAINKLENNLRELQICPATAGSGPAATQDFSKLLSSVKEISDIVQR
Bcr/Abl fusion protein (Homo sapiens), sequence (P11274 whole entry, looked up, the tested form may be a part): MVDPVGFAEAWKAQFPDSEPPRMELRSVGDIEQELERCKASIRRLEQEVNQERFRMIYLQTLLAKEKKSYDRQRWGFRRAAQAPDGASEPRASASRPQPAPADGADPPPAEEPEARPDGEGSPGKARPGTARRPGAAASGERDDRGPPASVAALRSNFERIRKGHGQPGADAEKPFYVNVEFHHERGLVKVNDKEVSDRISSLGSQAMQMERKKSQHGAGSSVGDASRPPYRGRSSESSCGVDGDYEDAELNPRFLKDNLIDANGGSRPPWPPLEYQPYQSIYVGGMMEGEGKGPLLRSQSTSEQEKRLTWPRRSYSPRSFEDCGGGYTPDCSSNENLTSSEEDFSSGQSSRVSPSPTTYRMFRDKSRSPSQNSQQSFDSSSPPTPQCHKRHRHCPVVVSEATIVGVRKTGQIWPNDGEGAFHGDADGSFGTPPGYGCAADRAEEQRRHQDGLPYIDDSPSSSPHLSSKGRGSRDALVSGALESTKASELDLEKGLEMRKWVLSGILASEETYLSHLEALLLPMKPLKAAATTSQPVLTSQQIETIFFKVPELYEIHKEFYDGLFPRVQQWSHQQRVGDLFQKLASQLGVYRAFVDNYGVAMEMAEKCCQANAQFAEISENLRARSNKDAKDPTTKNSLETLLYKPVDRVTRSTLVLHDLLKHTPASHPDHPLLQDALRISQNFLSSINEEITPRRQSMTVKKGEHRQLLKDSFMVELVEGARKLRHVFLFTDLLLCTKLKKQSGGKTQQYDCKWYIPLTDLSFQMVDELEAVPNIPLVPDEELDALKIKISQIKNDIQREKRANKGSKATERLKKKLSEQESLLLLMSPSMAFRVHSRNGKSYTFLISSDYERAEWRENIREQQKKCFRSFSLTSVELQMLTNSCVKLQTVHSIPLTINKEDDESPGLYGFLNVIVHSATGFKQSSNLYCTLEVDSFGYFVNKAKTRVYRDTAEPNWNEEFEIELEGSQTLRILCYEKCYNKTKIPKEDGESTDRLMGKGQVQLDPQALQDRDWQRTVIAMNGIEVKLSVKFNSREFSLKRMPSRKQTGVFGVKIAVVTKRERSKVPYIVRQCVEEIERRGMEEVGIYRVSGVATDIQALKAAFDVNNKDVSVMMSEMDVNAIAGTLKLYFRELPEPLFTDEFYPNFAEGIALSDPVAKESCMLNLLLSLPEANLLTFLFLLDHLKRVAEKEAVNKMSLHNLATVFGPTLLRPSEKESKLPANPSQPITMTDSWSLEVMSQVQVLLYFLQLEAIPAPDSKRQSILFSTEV

In general, IC50 refers to the midpoint of a concentration-inhibition curve. For the molecule `Cc1ccc(NC(=O)c2cccc(OCCCCn3ccnc3)c2)cc1Nc1nccc(-c2cccnc2)n1`, the values for the IC50 in the data set with K562, in the data set with K-562R [1] and at Heme oxygenase 1 were 74.6 µM, 63.4 µM and 38.5 µM, respectively.
On to `Cc1ccc(NC(=O)c2ccc(OCCCCn3ccnc3)c(Br)c2)cc1Nc1nccc(-c2cccnc2)n1`, for which the IC50 amounted to 12 µM with K562, 31.8 µM in the data set on K-562R [1] and 0.92 µM on Heme oxygenase 1. The inhibition result in data set [2] is “Active”. For the same molecule, the Activity entry in the data set on Lymphocyte was “Non-Toxic”; with K-562R [4], 2.3%; in the data set with K-562R [5], 13.15%; in the data set with K-562R [6] it was 0.65%. In addition, the viability at 10 µM in the data set with K-562R [3] was determined as 83.8%.
On to `Ic1ccc(OCCCCn2ccnc2)cc1`, for which the IC50 amounted to 69.1 µM in the data set on K562 and 84.4 µM in the data set on K-562R [1]. Further, the inhibition result in data set [7] was “Active”. In addition, the result in the data set with K-562R [8] was Active.
For `Cc1ccc(NC(=O)c2ccc([N+](=O)[O-])c(OCCCCn3ccnc3)c2)cc1Nc1nccc(-c2cccnc2)n1`, the IC50 amounted to 25 µM with K562, 47.6 µM with K-562R [1] and 4.03 µM at Heme oxygenase 1. For the same molecule, the inhibition entry in data set [2] is “Active”. In addition, the Activity result is “Non-Toxic” in the data set with Lymphocyte, 2.15% in the data set with K-562R [4], 14.2% in the data set on K-562R [5] and 1.25% in the data set on K-562R [6]. Moreover, the viability at 10 µM in the data set with K-562R [3] is 82.4%.
As for `Cc1ccc(NC(=O)c2ccc(I)cc2OCCCCn2ccnc2)cc1Nc1nccc(-c2cccnc2)n1`, the IC50 in the data set with K562 was found to be 57.4 µM; with K-562R [1], 51.8 µM; on Heme oxygenase 1, 15.1 µM.
The like results for `Cc1ccc(NC(=O)c2ccc(OCCCCn3ccnc3)cc2)cc1Nc1nccc(-c2cccnc2)n1` were, in that order, 49.9 µM, 99.4 µM and 66.2 µM.
In the case of `Cc1ccc(NC(=O)c2ccc(CN3CCN(C)CC3)cc2)cc1Nc1nccc(-c2cccnc2)n1` [IMATINIB], the IC50 with K562 was 1 µM; in the data set on K-562R [1], 98.8 µM; at Heme oxygenase 1 it was greater than 100 µM. The viability at 10 µM in the data set with K-562R [3] was 89.4%. Further, the Activity in the data set with K-562R [4] came out at 6.25%; in the data set on K-562R [5], 3.6%; with K-562R [6] it was 0.79%. The inhibition entry in data set [7] is “Active”. Moreover, in data set [9], the inhibition entry is “inactive”. The outcome with K-562R [8] was inactive.
Consider `COc1cc(C(=O)Nc2ccc(C)c(Nc3nccc(-c4cccnc4)n3)c2)ccc1OCCCCn1ccnc1`, for which the IC50 with K562 came out at 29.5 µM; in the data set with K-562R [1], 27.1 µM; at Heme oxygenase 1, 56.6 µM. Besides, the inhibition result in data set [2] is “Active”. In addition, the Activity result in the data set with Lymphocyte is listed as “Non-Toxic”; in the data set on K-562R [4] it was 4.4%; in the data set with K-562R [5], 32.3%; in the data set with K-562R [6], 2.9%. Further, the viability at 10 µM with K-562R [3] stood at 60.4%.
As to `Cc1ccc(OCCCCn2ccnc2)c(C(=O)Nc2ccc(C)c(Nc3nccc(-c4cccnc4)n3)c2)c1`, the values for the IC50 in the data set with K562, in the data set on K-562R [1] and at Heme oxygenase 1 were 59.5 µM, 48.6 µM and 0.95 µM, respectively.
In the case of `Cc1ccc(NC(=O)c2ccc(Br)cc2OCCCCn2ccnc2)cc1Nc1nccc(-c2cccnc2)n1`, the IC50 in the data set with K562 was found to be 66.1 µM; with K-562R [1], 44.6 µM; on Heme oxygenase 1, 0.95 µM. The inhibition entry in data set [2] is “Active”.
For `COc1ccc(C(=O)Nc2ccc(C)c(Nc3nccc(-c4cccnc4)n3)c2)cc1OCCCCn1ccnc1`, the half-maximal inhibitory concentration (IC50) with K562 was found to be 10.1 µM; with K-562R [1] it was 18.7 µM; at Heme oxygenase 1 it was 15.1 µM. The inhibition result in data set [2] and in data set [7] was “Active” each time. In addition, the Activity entry in the data set on Lymphocyte is recorded as “Non-Toxic”; with K-562R [4], 5.4%; with K-562R [5], 39.5%; in the data set on K-562R [6], 3.85%. The viability at 10 µM with K-562R [3] was 51.3%. Besides, the outcome in the data set on K-562R [10] was inactive. Besides, the outcome with K-562R [8] was Active.
As to `COc1ccc(C(=O)Nc2ccc(C)c(Nc3nccc(-c4cccnc4)n3)c2)c(OCCCCn2ccnc2)c1`, the values for the IC50 with K562, with K-562R [1] and at Heme oxygenase 1 were 58.9 µM, 46.6 µM and 61.6 µM, respectively.
The like results for `Cc1ccc(NC(=O)c2ccccc2OCCCCn2ccnc2)cc1Nc1nccc(-c2cccnc2)n1` were, in that order, 47.5 µM, 83.4 µM and 28 µM.
With `Cc1ccc(NC(=O)c2cc(Br)cc(OCCCCn3ccnc3)c2)cc1Nc1nccc(-c2cccnc2)n1`, the IC50 in the data set with K562 came out at 6.5 µM; in the data set on K-562R [1], 19.1 µM; at Heme oxygenase 1, 28.6 µM. Besides, the inhibition result in [2] and in [7] was “Active” throughout. Besides, the Activity result is listed as “Non-Toxic” in the data set with Lymphocyte, 1.55% in the data set on K-562R [4], 47.6% in the data set on K-562R [5] and 9.65% in the data set on K-562R [6]. The viability at 10 µM with K-562R [3] came to 41.2%. The result with K-562R [10] was inactive. Besides, in the data set on K-562R [8], the result was Active.
On to `Brc1cccc(OCCCCn2ccnc2)c1`, for which the half-inhibitory concentration (IC50) in the data set on K562 turned out to be 68.3 µM; in the data set on K-562R [1] it was 81.7 µM. In data set [7], the inhibition result is “Active”. In addition, in the data set with K-562R [8], the result was Active.
Regarding `Cc1ccc(NC(=O)c2ccc(OCCCCn3ccnc3)c(I)c2)cc1Nc1nccc(-c2cccnc2)n1`, the IC50 came out at 32.5 µM with K562, 52.4 µM with K-562R [1] and 74.9 µM at Heme oxygenase 1. In addition, the inhibition entry in data set [2] is “Active”.
For `Cc1ccc(N)cc1Nc1nccc(-c2cccnc2)n1`, the IC50 at Heme oxygenase 1 was greater than 100 µM.
As to `Cc1ccc(NC(=O)c2cc(I)ccc2OCCCCn2ccnc2)cc1Nc1nccc(-c2cccnc2)n1`, the IC50 amounted to 66.5 µM in the data set on K562, 81.7 µM with K-562R [1] and 38.9 µM on Heme oxygenase 1.
